In ChEMBL document CHEMBL1667749, “Design & synthesis of N'-[substituted] pyridine-4-carbohydrazides as potential anticonvulsant agents” (Eur J Med Chem, 2011):
Activity calls are given as the source filed them. No cut-off for these calls is given here.

What was measured:
[1] = system: Mus musculus; assay: Anticonvulsant activity in albino CF-1 mouse assessed as protection against maximal electroshock-induced seizures at 300 mg/kg, ip after 0.5 hrs; assay type: functional, organism-based; set-up: dose 300 mg/kg
Method in brief: (§1)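 Male CF-1 mice (18–25 g), i.p. in 0.5% methyl cellulose at 30, 100 and 300 mg/kg; MES: 60 Hz, 50 mA, 0.2 s through tetracaine-primed corneal electrodes; protection = abolished hind limb tonic extension. Value given as minimum dose active in half or more of mice.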

[2] = system: Mus musculus; assay: Anticonvulsant activity in albino CF-1 mouse assessed as protection against subcutaneous metrazol-induced seizures at 300 mg/kg, ip after 0.5 hrs; assay type: functional, organism-based; set-up: dose 300 mg/kg
Method in brief: (§2)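 Male CF-1 mice, i.p. at 30, 100, 300 mg/kg in 0.5% methyl cellulose; metrazol dose convulsing 97% of animals injected s.c. in midline neck fold, mice isolated and watched 30 min; protected if no 3–5 s clonic spasm episode of limbs, jaws or vibrissae.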

[3] = system: Mus musculus; assay: Anticonvulsant activity in albino CF-1 mouse assessed as protection against subcutaneous metrazol-induced seizures at 300 mg/kg, ip after 4 hrs; assay type: functional, organism-based; set-up: dose 300 mg/kg; method in brief: as §2
[4] = system: Mus musculus; assay: Neurotoxicity in albino CF-1 mouse assessed as motor impairment at 300 mg/kg, ip after 4 hrs by rotarod test; assay type: toxicity, organism-based; set-up: dose 300 mg/kg, route intraperitoneal; conditions: in vivo
Method in brief: (§3)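 Minimal motor impairment in male CF-1 mice by rotorod after i.p. dosing; toxic if animal falls off rotating rod 3 times within 1 min. Screen doses 30, 100, 300 mg/kg; quantitative TD50 (95% confidence interval) determined at time of peak effect.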

[5] = Octanol-phosphate buffer partition coefficient, log P of the compound at 5 mg, after 24 hrs by UV spectroscopic analysis; assay type: physicochemical
Method in brief: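 5 mg compound added to 10 mL octanol plus 10 mL phosphate buffer in stoppered tube, mechanically shaken 24 h at room temperature, then left in separating funnel 6 h to equilibrate.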

[6] = system: Mus musculus; assay: Anticonvulsant activity in albino CF-1 mouse assessed as protection against maximal electroshock-induced seizures at 300 mg/kg, ip after 4 hrs; assay type: functional, organism-based; set-up: dose 300 mg/kg; method in brief: as §1
[7] = system: Mus musculus; assay: Anticonvulsant activity in albino CF-1 mouse assessed as protection against maximal electroshock-induced seizures at 300 mg/kg, ip after 2 hrs; assay type: functional, organism-based; set-up: dose 300 mg/kg; method in brief: as §1
[8] = system: Mus musculus; assay: Neurotoxicity in albino CF-1 mouse assessed as motor impairment at 300 mg/kg, ip after 0.5 hrs by rotarod test; assay type: toxicity, organism-based; set-up: dose 300 mg/kg, route intraperitoneal; conditions: in vivo; method in brief: as §3
[9] = system: Mus musculus; assay: Anticonvulsant activity in albino CF-1 mouse assessed as protection against 6 Hz psychomotor seizure at 100 mg/kg, ip after 0.5 hrs by minimal clonic seizure test; assay type: functional
Method in brief: (§4)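 Male CF-1 mice (18–25 g), i.p. 100 mg/kg in 0.5% methyl cellulose suspension; 6 Hz corneal stimulation, 32 mA for 3 s, four mice per time point. Protected if no minimal clonic phase with stereotyped automatistic behaviour.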

[10] = system: Mus musculus; assay: Anticonvulsant activity in albino CF-1 mouse assessed as protection against 6 Hz psychomotor seizure at 100 mg/kg, ip after 1 hr by minimal clonic seizure test; assay type: functional; method in brief: as §4
[11] = system: Mus musculus; assay: Anticonvulsant activity in albino CF-1 mouse assessed as protection against 6 Hz psychomotor seizure at 100 mg/kg, ip after 4 hrs by minimal clonic seizure test; assay type: functional, organism-based; set-up: dose 100 mg/kg; method in brief: as §4
[12] = system: Mus musculus; assay: Anticonvulsant activity in albino CF-1 mouse assessed as protection against 6 Hz psychomotor seizure at 100 mg/kg, ip after 0.25 hrs by minimal clonic seizure test; assay type: functional; method in brief: as §4
[13] = system: Mus musculus; assay: Anticonvulsant activity in albino CF-1 mouse assessed as protection against 6 Hz psychomotor seizure at 100 mg/kg, ip after 2 hrs by minimal clonic seizure test; assay type: functional; method in brief: as §4
[14] = Neuroprotective activity in hippocampal slices assessed as protection against NMDA-induced cell death after 4 hrs; assay type: functional, tissue-based; conditions: Hippocampus
Method in brief: (§5)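 Organotypic hippocampal slice cultures exposed to NMDA or kainic acid alone or with test compound; propidium iodide in all wells, cell death read as PI fluorescence intensity; qualitative primary screen.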

[15] = system: Mus musculus; assay: Anticonvulsant activity in ip dosed albino CF-1 mouse assessed as protection against 6 Hz psychomotor seizure after 1 hr by minimal clonic seizure test; assay type: functional; conditions: albino CF-1, ip
Method in brief: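 Quantitative 6 Hz test in male CF-1 mice dosed i.p.; 32 mA for 3 s via corneal electrodes at time of peak effect; ED50 with 95% confidence interval, slope and standard error reported.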

[16] = system: Mus musculus; assay: Anticonvulsant activity in ip dosed albino CF-1 mouse assessed as dose required to protect against maximal electroshock-induced seizures after 4 hrs; assay type: functional; method in brief: as §1
[17] = Neuroprotective activity in hippocampal slices assessed as protection against kainic acid-induced cell death after 4 hrs; assay type: functional, tissue-based; conditions: Hippocampus; method in brief: as §5
[18] = system: Rattus norvegicus; assay: Anticonvulsant activity in Sprague-Dawley rat assessed as protection against pilocarpine-induced status epilepticus at 600 mg/kg, ip; assay type: functional, organism-based; set-up: dose 600 mg/kg
Method in brief: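 Male albino Sprague Dawley rats (150–180 g) dosed i.p., then challenged with pilocarpine; qualitative screen scored as protection or no protection, seizure severity graded on the Racine scale; N/F and deaths recorded, time taken post first Stage III seizure.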

Structure (SMILES)	Activity [1]	Activity [2]	Activity [3]	Activity [4]	logP at 24 h [5]	Activity [6]	Activity [7]	Activity [8]	Activity [9]	Activity [10]	Activity [11]	Activity [12]	Activity [13]	other results
O=C(N/N=C\c1ccc(Oc2ccc3ccccc3c2)cc1)c1ccncc1	inactive	inactive	inactive	Non-toxic	4.52	inactive	inactive	Non-toxic	–	–	–	–	–	–
O=C(N/N=C\c1ccc(Oc2ccc(Br)cc2)cc1)c1ccncc1	inactive	inactive	inactive	Non-toxic	4.03	inactive	inactive	Non-toxic	inactive	inactive	inactive	inactive	Active	–
Cc1cc(Oc2ccc(/C=N\NC(=O)c3ccncc3)cc2)ccc1Cl	inactive	inactive	inactive	Non-toxic	4.21	inactive	inactive	Non-toxic	inactive	inactive	inactive	Active	inactive	–
Cc1ccc(Oc2ccc(/C=N\NC(=O)c3ccncc3)cc2)cc1	inactive	inactive	inactive	Non-toxic	3.65	–	inactive	Non-toxic	Active	–	inactive	Active	–	Activity [14]: inactive; ED50 [15]: > 200 mg/kg; Activity ([10]; route intraperitoneal): 75%; Activity [16]: 300 mg/kg; Activity [17]: inactive; Activity ([13]; route intraperitoneal): 50%
O=C1Nc2ccccc2/C1=N\NC(=O)c1ccncc1	inactive	inactive	inactive	–	–	inactive	inactive	–	–	Active	inactive	Active	inactive	Activity ([9]; route intraperitoneal): 50%; Activity [18]: inactive
O=C(N/N=C\c1ccc(Oc2ccccc2)cc1)c1ccncc1	inactive	inactive	inactive	Non-toxic	3.37	inactive	inactive	Non-toxic	–	–	–	–	–	–
O=C(N/N=C\c1ccc(Oc2ccc3c(c2)OCO3)cc1)c1ccncc1	inactive	inactive	inactive	Non-toxic	3.2	inactive	inactive	Non-toxic	–	–	–	–	–	–
O=C(N/N=C\c1ccc(Oc2ccc(Cl)cc2)cc1)c1ccncc1	inactive	inactive	inactive	–	3.95	inactive	inactive	Non-toxic	–	–	–	–	–	–
O=C(N/N=C\c1ccc(Oc2ccc([N+](=O)[O-])cc2)cc1)c1ccncc1	inactive	inactive	inactive	Non-toxic	3.23	inactive	inactive	Non-toxic	–	–	–	–	–	–
